Experimental data from ChEMBL document CHEMBL1152649, “Synthesis, cytotoxicity and human telomerase inhibition activities of a series of 1,2-heteroannelated anthraquinones and anthra[1,2-d]imidazole-6,11-dione homologues” (2009).
Active and inactive are the calls of the source. The calls are words filed in the database; no cut-off is given here.

Columns and labels:
[1] = Cytotoxicity against human H1299 cells at 1 uM after 48 hrs by MTT assay; format: functional; details: NCI-H1299, 48 h
Method in brief: (§1)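 H1299 non-small cell lung cancer cells were grown in RPMI 1640 with 10% FBS, penicillin and streptomycin at 37 °C under 5% CO2. About 2 × 10³ cells per well were seeded and left 24 h. Compounds were dissolved fresh in DMSO, diluted into complete medium and applied for 48 h. MTT was then added for 4 h at 37 °C, followed by lysis buffer (20% SDS, 50% DMF) for 16 h, and absorbance was read at 550 nm.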

[2] = Cytotoxicity against human H1299 cells at 10 uM after 48 hrs by MTT assay; format: functional; details: NCI-H1299, 48 h; method in brief: as §1
[3] = target: Telomerase reverse transcriptase (Homo sapiens) (UniProt O14746); experiment: Inhibition of telomerase in human H1299 cells up to 100 uM by TRAP assay; format: cell-based
Chain of Telomerase reverse transcriptase (Homo sapiens) (O14746 whole entry): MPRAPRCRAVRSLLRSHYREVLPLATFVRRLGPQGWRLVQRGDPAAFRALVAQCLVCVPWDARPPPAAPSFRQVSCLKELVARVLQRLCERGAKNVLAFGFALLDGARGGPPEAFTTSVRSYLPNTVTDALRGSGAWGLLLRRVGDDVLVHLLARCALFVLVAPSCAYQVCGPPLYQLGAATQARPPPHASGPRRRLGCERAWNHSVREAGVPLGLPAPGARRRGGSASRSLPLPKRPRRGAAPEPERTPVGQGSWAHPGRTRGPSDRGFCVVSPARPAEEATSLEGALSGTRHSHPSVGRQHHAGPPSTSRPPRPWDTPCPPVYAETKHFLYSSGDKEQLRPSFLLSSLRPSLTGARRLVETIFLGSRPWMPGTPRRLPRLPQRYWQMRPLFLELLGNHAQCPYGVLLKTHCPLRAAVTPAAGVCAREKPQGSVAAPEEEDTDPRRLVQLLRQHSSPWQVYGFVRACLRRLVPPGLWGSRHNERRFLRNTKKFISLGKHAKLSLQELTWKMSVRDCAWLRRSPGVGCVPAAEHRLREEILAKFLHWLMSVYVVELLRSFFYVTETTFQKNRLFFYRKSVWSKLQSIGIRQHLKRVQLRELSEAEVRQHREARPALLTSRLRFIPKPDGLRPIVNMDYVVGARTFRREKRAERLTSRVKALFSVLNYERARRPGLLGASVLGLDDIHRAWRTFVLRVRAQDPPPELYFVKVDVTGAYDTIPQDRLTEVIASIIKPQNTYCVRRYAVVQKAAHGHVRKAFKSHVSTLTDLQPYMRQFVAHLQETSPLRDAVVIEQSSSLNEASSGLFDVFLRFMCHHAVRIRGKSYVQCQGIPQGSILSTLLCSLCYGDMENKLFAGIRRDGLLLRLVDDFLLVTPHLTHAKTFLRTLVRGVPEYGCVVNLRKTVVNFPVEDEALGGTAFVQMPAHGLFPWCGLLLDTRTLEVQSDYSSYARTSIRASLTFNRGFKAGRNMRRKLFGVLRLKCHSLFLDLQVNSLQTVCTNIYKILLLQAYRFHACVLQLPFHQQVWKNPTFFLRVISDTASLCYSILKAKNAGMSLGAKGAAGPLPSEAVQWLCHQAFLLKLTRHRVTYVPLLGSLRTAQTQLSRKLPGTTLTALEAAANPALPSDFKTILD
Method in brief: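 PCR-based telomeric repeat amplification protocol (TRAP). The telomerase source was total lysate of H1299 lung cancer cells, with protein measured against BSA standards. Controls were extract without inhibitor and RNase A-treated extract.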

EKVX = experiment: Antiproliferative activity against human EKVX cells assessed as cell growth at 10 uM; format: functional; details: read-out: Activity
Method in brief: (§2)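 NCI 60 cell line panel, single-dose screen (10^-5 M) run by the developmental therapeutics program protocol. Results are given as growth percent of treated cells relative to untreated control cells for each line.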

SW-620 = experiment: Antiproliferative activity against human SW620 cells assessed as cell growth at 10 uM; format: functional; details: read-out: Activity
Method in brief: (§3)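 NCI 60 cell line panel, single dose (10^-5 M), run per the Developmental Therapeutics Program protocol (one dose mean graph). Each result is the growth percentage of treated cells relative to untreated control cells.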

[4] = Antiproliferative activity against human Hs 578T cells assessed as cell growth at 10 uM; format: functional; details: read-out: Activity; method in brief: as §2
MCF7 = experiment: Antiproliferative activity against human MCF7 cells assessed as cell growth at 10 uM; format: functional; details: read-out: Activity; method in brief: as §2
MDA-MB-231 = experiment: Antiproliferative activity against human MDA-MB-231 cells assessed as cell growth at 10 uM; format: functional; details: read-out: Activity; method in brief: as §2
MDA-MB-435 = experiment: Antiproliferative activity against human MDA-MB-435 cells assessed as cell growth at 10 uM; format: functional; details: read-out: Activity; method in brief: as §2
NCI/ADR-RES = experiment: Antiproliferative activity against human NCI/ADR-RES cells assessed as cell growth at 10 uM; format: functional; details: read-out: Activity; method in brief: as §2
OVCAR-3 = experiment: Antiproliferative activity against human OVCAR-3 cells assessed as cell growth at 10 uM; format: functional; details: read-out: Activity; method in brief: as §2
OVCAR-4 = experiment: Antiproliferative activity against human OVCAR4 cells assessed as cell growth at 10 uM; format: functional; details: read-out: Activity; method in brief: as §2
OVCAR-5 = experiment: Antiproliferative activity against human OVCAR5 cells assessed as cell growth at 10 uM; format: functional; details: read-out: Activity; method in brief: as §2
SK-OV-3 = experiment: Antiproliferative activity against human SKOV3 cells assessed as cell growth at 10 uM; format: functional; details: read-out: Activity; method in brief: as §2
K562 = experiment: Antiproliferative activity against human K562 cells assessed as cell growth at 10 uM; format: functional; details: read-out: Activity; method in brief: as §2
MOLT-4 = experiment: Antiproliferative activity against human MOLT4 cells assessed as cell growth at 10 uM; format: functional; details: read-out: Activity; method in brief: as §2
786-0 = experiment: Antiproliferative activity against human 786-0 cells assessed as cell growth at 10 uM; format: functional; details: read-out: Activity; method in brief: as §2
TK-10 = experiment: Antiproliferative activity against human TK10 cells assessed as cell growth at 10 uM; format: functional; details: read-out: Activity; method in brief: as §3
UO-31 = experiment: Antiproliferative activity against human UO31 cells assessed as cell growth at 10 uM; format: functional; details: read-out: Activity; method in brief: as §3
M14 = experiment: Antiproliferative activity against human M14 cells assessed as cell growth at 10 uM; format: functional; details: read-out: Activity; method in brief: as §2
SK-MEL-2 = experiment: Antiproliferative activity against human SK-MEL-2 cells assessed as cell growth at 10 uM; format: functional; details: read-out: Activity; method in brief: as §2
SK-MEL-28 = experiment: Antiproliferative activity against human SK-MEL-28 cells assessed as cell growth at 10 uM; format: functional; details: read-out: Activity; method in brief: as §2
UACC-62 = experiment: Antiproliferative activity against human UACC62 cells assessed as cell growth at 10 uM; format: functional; details: read-out: Activity; method in brief: as §3
DU-145 = experiment: Antiproliferative activity against human DU145 cells assessed as cell growth at 10 uM; format: functional; details: read-out: Activity; method in brief: as §2
SF-295 = experiment: Antiproliferative activity against human SF295 cells assessed as cell growth at 10 uM; format: functional; details: read-out: Activity; method in brief: as §2
SF-539 = experiment: Antiproliferative activity against human SF539 cells assessed as cell growth at 10 uM; format: functional; details: read-out: Activity; method in brief: as §2
SNB-19 = experiment: Antiproliferative activity against human SNB19 cells assessed as cell growth at 10 uM; format: functional; details: read-out: Activity; method in brief: as §2
SNB-75 = experiment: Antiproliferative activity against human SNB75 cells assessed as cell growth at 10 uM; format: functional; details: read-out: Activity; method in brief: as §3
U-251 = experiment: Antiproliferative activity against human U251 cells assessed as cell growth at 10 uM; format: functional; details: read-out: Activity; method in brief: as §3
NCI-H226 = experiment: Antiproliferative activity against human NCI-H226 cells assessed as cell growth at 10 uM; format: functional; details: read-out: Activity; method in brief: as §2
NCI-H23 = experiment: Antiproliferative activity against human NCI-H23 cells assessed as cell growth at 10 uM; format: functional; details: read-out: Activity; method in brief: as §2
NCI-H322M = experiment: Antiproliferative activity against human NCI-H322M cells assessed as cell growth at 10 uM; format: functional; details: read-out: Activity; method in brief: as §2
NCI-H460 = experiment: Antiproliferative activity against human NCI-H460 cells assessed as cell growth at 10 uM; format: functional; details: read-out: Activity; method in brief: as §2
COLO 205 = experiment: Antiproliferative activity against human COLO205 cells assessed as cell growth at 10 uM; format: functional; details: read-out: Activity; method in brief: as §2
HCC 2998 = experiment: Antiproliferative activity against human HCC2998 cells assessed as cell growth at 10 uM; format: functional; details: read-out: Activity; method in brief: as §2
HCT-15 = experiment: Antiproliferative activity against human HCT15 cells assessed as cell growth at 10 uM; format: functional; details: read-out: Activity; method in brief: as §2
HT-29 = experiment: Antiproliferative activity against human HT-29 cells assessed as cell growth at 10 uM; format: functional; details: read-out: Activity; method in brief: as §2
KM12 = experiment: Antiproliferative activity against human KM12 cells assessed as cell growth at 10 uM; format: functional; details: read-out: Activity; method in brief: as §2
[5] = target: Telomerase reverse transcriptase (Homo sapiens) (UniProt O14746); experiment: Inhibition of TERT in human H1299 cells assessed as residual transcriptional activity at 1 uM after 24 hrs by SEAP reporter gene assay; values are per cent of control
[6] = target: Telomerase reverse transcriptase (Homo sapiens) (UniProt O14746); experiment: Inhibition of TERT in human H1299 cells assessed as residual transcriptional activity at 10 uM after 24 hrs by SEAP reporter gene assay; values are per cent of control
[7] = target: Telomerase reverse transcriptase (Homo sapiens) (UniProt O14746); experiment: Inhibition of TERT in human H1299 cells assessed as residual transcriptional activity at 100 uM after 24 hrs by SEAP reporter gene assay; values are per cent of control
CCRF-CEM = experiment: Antiproliferative activity against human CCRF-CEM cells assessed as cell growth at 10 uM; format: functional; details: read-out: Activity; method in brief: as §2
PC-3 = experiment: Antiproliferative activity against human PC3 cells assessed as cell growth at 10 uM; format: functional; details: read-out: Activity; method in brief: as §2
HOP-92 = experiment: Antiproliferative activity against human HOP92 cells assessed as cell growth at 10 uM; format: functional; details: read-out: Activity; method in brief: as §2

In the case of O=C1c2ccccc2C(=O)c2c1ccc1nccnc21, the viability at 1 µM [1] is reported as 98%, the viability at 10 µM [2] is reported as 13% and the inhibition [3] is reported as “inactive”. The growth at 10 µM (EKVX) was 82.6%, the growth at 10 µM (SW-620) was 39.2% and the growth at 10 µM [4] was 76.8%. The growth at 10 µM (MCF7) was 39.7%, the growth at 10 µM (MDA-MB-231) was 81.4% and the growth at 10 µM (MDA-MB-435) was 102%. The growth at 10 µM (NCI/ADR-RES) was 68%, the growth at 10 µM (OVCAR-3) was 71.7% and the growth at 10 µM (OVCAR-4) was 94.2%. For the same compound, the growth at 10 µM (OVCAR-5) was 107%, the growth at 10 µM (SK-OV-3) was 78.2% and the growth at 10 µM (K562) was 37.2%. For the same compound, the growth at 10 µM (MOLT-4) was 22.9%, the growth at 10 µM (786-0) was 28.4% and the growth at 10 µM (TK-10) was 127%. For the same compound, the growth at 10 µM (UO-31) was 51.5%, the growth at 10 µM (M14) was 59.8% and the growth at 10 µM (SK-MEL-2) was 6.66%. It also gave a growth at 10 µM (SK-MEL-28) of 97.5%, a growth at 10 µM (UACC-62) of 90.5% and a growth at 10 µM (DU-145) of 93.3%. The growth at 10 µM (SF-295) was 80.8%, the growth at 10 µM (SF-539) was 40.7% and the growth at 10 µM (SNB-19) was 87.3%. The growth at 10 µM (SNB-75) was 105%, the growth at 10 µM (U-251) was 63.5% and the growth at 10 µM (NCI-H226) was 86.7%. The growth at 10 µM (NCI-H23) was 65.1%, the growth at 10 µM (NCI-H322M) was 96.3% and the growth at 10 µM (NCI-H460) was 31.7%. It also gave a growth at 10 µM (COLO 205) of 71.6%, a growth at 10 µM (HCC 2998) of -7.15% and a growth at 10 µM (HCT-15) of 52.1%. It also gave a growth at 10 µM (HT-29) of 81.9%, a growth at 10 µM (KM12) of 61% and a residual activity [5] of 105%. For the same compound, the residual activity [6] was 26% and the residual activity [7] was 24%.

With N#Cc1ccc(-c2nc3ccc4c(c3[nH]2)C(=O)c2ccccc2C4=O)cc1 the viability at 1 µM [1] was 80%, the viability at 10 µM [2] was 77% and the inhibition [3] was “inactive”. For the same compound, the growth at 10 µM (EKVX) was 99.8%, the growth at 10 µM (SW-620) was 89.4% and the growth at 10 µM [4] was 102%. The growth at 10 µM (MCF7) was 62.7%, the growth at 10 µM (MDA-MB-231) was 87.1% and the growth at 10 µM (MDA-MB-435) was 113%. It also gave a growth at 10 µM (NCI/ADR-RES) of 102%, a growth at 10 µM (OVCAR-3) of 111% and a growth at 10 µM (OVCAR-4) of 101%. The growth at 10 µM (OVCAR-5) was 98.1%, the growth at 10 µM (SK-OV-3) was 104% and the growth at 10 µM (CCRF-CEM) was 117%. For the same compound, the growth at 10 µM (K562) was 54.9%, the growth at 10 µM (MOLT-4) was 87.1% and the growth at 10 µM (786-0) was 124%. The growth at 10 µM (TK-10) was 180%, the growth at 10 µM (UO-31) was 80.4% and the growth at 10 µM (M14) was 243%. It also gave a growth at 10 µM (SK-MEL-2) of 22.5%, a growth at 10 µM (SK-MEL-28) of 115% and a growth at 10 µM (UACC-62) of 104%. For the same compound, the growth at 10 µM (DU-145) was 97.7%, the growth at 10 µM (PC-3) was 109% and the growth at 10 µM (SF-295) was 120%. For the same compound, the growth at 10 µM (SF-539) was 104%, the growth at 10 µM (SNB-19) was 97.8% and the growth at 10 µM (SNB-75) was 63.2%. It also gave a growth at 10 µM (U-251) of 112%, a growth at 10 µM (HOP-92) of 56.2% and a growth at 10 µM (NCI-H226) of 103%. The growth at 10 µM (NCI-H23) was 90.9%, the growth at 10 µM (NCI-H322M) was 127% and the growth at 10 µM (NCI-H460) was 105%. The growth at 10 µM (COLO 205) was 113%, the growth at 10 µM (HCC 2998) was 74.7% and the growth at 10 µM (HCT-15) was 101%. It also gave a growth at 10 µM (HT-29) of 86.4%, a growth at 10 µM (KM12) of 98.6% and a residual activity [5] of 91%. The residual activity [6] was 83% and the residual activity [7] was 30%.
